Reference: ChEMBL document CHEMBL3861996, “Arylsulfonamide derivatives of (aryloxy)ethyl pyrrolidines and piperidines as α1-adrenergic receptor antagonist with uro-selective activity” (Bioorg Med Chem, 2016)

Tests used:
[1] = biological target: T1, 5-hydroxytryptamine receptor 1A (Homo sapiens) (UniProt P08908); assay: Displacement of [3H]-8-OH-DPAT from human 5-HT1A receptor expressed in CHO-K1 cell membranes at 1 uM after 1 hr by micro beta2 scintillation counting analysis
T1 sequence (whole entry): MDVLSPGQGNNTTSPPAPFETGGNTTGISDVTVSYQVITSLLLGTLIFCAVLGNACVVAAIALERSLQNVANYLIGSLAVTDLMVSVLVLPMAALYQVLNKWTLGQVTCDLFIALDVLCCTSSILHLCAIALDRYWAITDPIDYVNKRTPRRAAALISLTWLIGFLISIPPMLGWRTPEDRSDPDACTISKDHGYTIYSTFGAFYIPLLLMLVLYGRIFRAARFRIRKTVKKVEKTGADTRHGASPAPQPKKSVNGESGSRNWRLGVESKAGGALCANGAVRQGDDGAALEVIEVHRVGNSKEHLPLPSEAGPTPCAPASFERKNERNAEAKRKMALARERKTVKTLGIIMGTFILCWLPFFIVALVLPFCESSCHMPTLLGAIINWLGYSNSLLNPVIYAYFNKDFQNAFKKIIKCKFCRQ
Procedure, shortened: (§1)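 Membranes of CHO-K1 cells stably expressing human 5-HT1A or 5-HT7 receptor. Buffer 50 mM Tris–HCl, 0.1 mM EDTA, 10 mM MgCl2. Each compound screened at final 10 µM and 1 µM. Incubation at 37 °C, 1 h for 5-HT1A and 2 h for 5-HT7. Non-specific binding defined with 10 µM 5-HT (5-HT1A) or 10 µM methiothepine (5-HT7). Output is percent inhibition of specific binding.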

[2] = biological target: 5-hydroxytryptamine receptor 7 (Homo sapiens) (UniProt P34969); assay: Displacement of [3H]-LSD from human 5-HT7 receptor expressed in CHO-K1 cell membranes at 1 uM after 2 hr by micro beta2 scintillation counting analysis; procedure, shortened: as §1
[3] = biological target: 5-hydroxytryptamine receptor 7 (Homo sapiens) (UniProt P34969); assay: Displacement of [3H]-LSD from human 5-HT7 receptor expressed in CHO-K1 cell membranes at 10 uM after 2 hr by micro beta2 scintillation counting analysis; conditions: 0.1 uM, in the assay text read “at 0.1 uM” for “at 10 uM”; procedure, shortened: as §1
Rattus norvegicus [4] = assay: Hypotensive activity in normotensive anesthetized Wistar rat assessed as decrease in systolic blood pressure at 5 mg/kg, iv administered as single dose measured 60 mins post dose relative to control; type: functional; conditions: 1 h
Procedure, shortened: (§2)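 Male Wistar rats (200–250 g), groups of six, anaesthetized with thiopental 70 mg/kg ip. Left carotid artery cannulated with heparinized saline-filled tubing for pressure recording. Compounds dissolved in water and given once iv. Blood pressure taken at 0 min (control) and over 60 min afterward. Data as mean ± SEM, analysed by one-way ANOVA with Dunnett's test against 0 min.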

Rattus norvegicus [5] = assay: Hypotensive activity in normotensive anesthetized Wistar rat assessed as decrease in diastolic blood pressure at 5 mg/kg, iv administered as single dose measured 60 mins post dose relative to control; type: functional; conditions: 1 h; procedure, shortened: as §2
Rattus norvegicus [6] = assay: Hypotensive activity in normotensive anesthetized Wistar rat assessed as decrease in systolic blood pressure at 2 mg/kg, iv administered as single dose measured 60 mins post dose relative to control; type: functional; conditions: 1 h; procedure, shortened: as §2
Rattus norvegicus [7] = assay: Hypotensive activity in normotensive anesthetized Wistar rat assessed as decrease in diastolic blood pressure at 2 mg/kg, iv administered as single dose measured 60 mins post dose relative to control; type: functional; conditions: 1 h; procedure, shortened: as §2

Chain of 5-hydroxytryptamine receptor 7 (Homo sapiens) (P34969 whole entry): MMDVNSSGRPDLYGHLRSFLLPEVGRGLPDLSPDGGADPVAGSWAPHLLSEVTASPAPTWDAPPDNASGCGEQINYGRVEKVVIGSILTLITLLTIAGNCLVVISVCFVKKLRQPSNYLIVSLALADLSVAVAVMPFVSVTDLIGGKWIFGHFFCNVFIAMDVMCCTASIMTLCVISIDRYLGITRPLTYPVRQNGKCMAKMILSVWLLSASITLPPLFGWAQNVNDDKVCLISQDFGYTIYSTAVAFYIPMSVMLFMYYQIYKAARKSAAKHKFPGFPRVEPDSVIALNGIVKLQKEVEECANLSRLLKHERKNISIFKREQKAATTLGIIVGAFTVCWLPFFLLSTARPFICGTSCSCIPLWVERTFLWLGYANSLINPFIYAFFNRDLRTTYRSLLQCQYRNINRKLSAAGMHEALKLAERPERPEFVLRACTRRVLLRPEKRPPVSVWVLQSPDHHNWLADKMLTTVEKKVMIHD

inhibition [1]	inhibition [2]	inhibition [3]	Structure (SMILES)	inhibition in vivo at 5 mg/kg (Rattus norvegicus [4])	inhibition in vivo at 5 mg/kg (Rattus norvegicus [5])	inhibition in vivo at 2 mg/kg (Rattus norvegicus [6])	inhibition in vivo at 2 mg/kg (Rattus norvegicus [7])
69%	87%	41%	COc1ccccc1OCCN1CCC(NS(=O)(=O)c2cncc3ccccc23)CC1	6 to 11%	2 to 8%	4 to 10%	4 to 8%
78%	89%	54%	COc1ccccc1OCCN1CCC(CNS(=O)(=O)c2cncc3ccccc23)CC1				

The remaining lines, values behind:

Structure (SMILES)	inhibition [1]	inhibition [2]	inhibition [3]	inhibition in vivo at 5 mg/kg (Rattus norvegicus [4])	inhibition in vivo at 5 mg/kg (Rattus norvegicus [5])	inhibition in vivo at 2 mg/kg (Rattus norvegicus [6])	inhibition in vivo at 2 mg/kg (Rattus norvegicus [7])
CC(C)Oc1ccccc1OCCN1CCC(CNS(=O)(=O)c2cccc(Cl)c2F)CC1	59%	90%	45%	2 to 5%		7%	
CC(C)Oc1ccccc1OCCN1CCC(CNS(=O)(=O)c2cccc3cccnc23)CC1	61%	91%	51%				
COc1ccc(S(=O)(=O)NCC2CCN(CCOc3ccccc3OC)CC2)cc1OC	72%	52%	16%				
